The results in this text go back to ChEMBL document CHEMBL4196141, “Improved Antibacterial Activity of the Marine Peptide N6 against Intracellular Salmonella Typhimurium by Conjugating with the Cell-Penetrating Peptide Tat11 via a Cleavable Linker” (J Med Chem, 2018).

Converted amounts (≈) assume the structure as drawn. The source made the active and inactive calls. No cut-off for these calls is given here. Positions of bridges follow the written chain, without caps; N, C: chain ends. Residues, ends and D or L forms follow the SMILES beside them. A value given as a limit tells only on which side of the number the result lay.

Series [1] concerns Salmonella typhimurium. As to the kind of experiment: Bactericidal activity against 2 hrs-gentamicin pre-exposed Salmonella typhimurium ATCC 14028 assessed as effect on bacterial re-growth at 10 uM measured after 9 hrs. The class given is functional, organism-based. Particulars: Salmonella enterica subsp. enterica serovar Typhimurium. The method in brief: (§1)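 RAW264.7 cells in DMEM/10% FBS were infected with S. Typhimurium ATCC14028 at MOI 10 for 1 h, then given 100 µg/mL gentamicin for 2 h at 37 °C and washed. Cells were treated with 10 µM agent for 1, 3, 6, 9 and 12 h, lysed with 0.1% Triton X-100, and surviving intracellular bacteria were serially diluted and plated for CFU.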

Series [2] can be described thus: Drug internalization in mouse RAW264.7 using FITC-labeled compound at 2 uM pre-incubated for 1 hr with macropinocytosis inhibitor amiloride followed by compound addition and subsequent incubation for 2 hrs by flow cytometry. Particulars: raw264.7, 2 h. Type of series: ADME, cell-based. A digest of the protocol: (§2)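 RAW264.7 cells were pretreated 1 h at 37 °C with 3 mM amiloride, 20 µM nocodazole, 6 µg/mL chlorpromazine or 5 mM MβCD. FITC-labeled peptide was then added for 2 h at 37 °C. Extracellular fluorescence was quenched with 0.4% Trypan blue and intracellular fluorescence read by flow cytometry against an untreated control.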

Series [3] in a line: Drug localisation in cytosol of mouse RAW264.7 using FITC-labeled compound at 5 uM incubated for 2 hrs by confocal microscopy. Type of series: ADME, cell-based. A digest of the protocol: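 RAW264.7 cells were plated for 18 h at 37 °C, then given 5 µM FITC or FITC-labeled peptide for 2 h. Nuclei were stained with Hoechst 33342 and membranes with FM 4-64 (each 5 µg/mL) for 30 min at 37 °C. Cells were PBS-washed and imaged by confocal fluorescence microscopy.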

In series [4] the test system is Salmonella typhimurium. As to the kind of experiment: Antibacterial activity against Salmonella typhimurium ATCC 14028 incubated for 16 to 18 hrs at pH 7.2 by broth microdilution method. Type of series: functional, Salmonella enterica subsp. enterica serovar Typhimurium. The conditions noted are these: Salmonella enterica. A digest of the protocol: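 Broth microdilution in MH broth. S. Typhimurium ATCC14028 was grown overnight at 37 °C to semi-log phase, pelleted, and diluted to OD600 0.01; final inoculum was 5 × 10^5 CFU/mL. Plates were incubated 16–18 h at 37 °C. MIC is the lowest peptide concentration with no visible growth. Data are in duplicate from at least two independent experiments.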

A short description of series [5]: Drug uptake in mouse RAW264.7 using FITC-labeled compound at 5 uM incubated for 2 hrs by flow cytometry. Type of series: ADME, cell-based. The conditions noted are these: raw264.7, 2 h. A digest of the protocol: (§3)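 Confluent RAW264.7 cells were resuspended in PBS and incubated at 37 °C with 5 µM FITC-labeled peptide. Samples taken at 0.5 h and 2 h were quenched with 0.4% Trypan blue for extracellular fluorescence. Uptake (percent internalized cells) was read by flow cytometry, with free FITC as negative control.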

Series [6] deals with Salmonella typhimurium. As to the kind of experiment: Antibacterial activity against Salmonella typhimurium ATCC 14028 using 1 hr cathepsin B pre-treated compound followed by incubation for 16 to 18 hrs at pH 5 by broth microdilution method. The class given is functional, Salmonella enterica subsp. enterica serovar Typhimurium. Particulars: Salmonella enterica. A digest of the protocol:
(§4)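 Cathepsin B (bovine spleen, 10 µg/mL) was added for 1 h at 37 °C, and the reaction was stopped with 9 volumes of MHB. MIC was then run by broth microdilution (5 × 10^5 CFU/mL, 16–18 h, 37 °C) in medium adjusted to pH 5.0.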

Series [7] can be described thus: Drug internalization in mouse RAW264.7 using FITC-labeled compound at 2 uM incubated for 2 hrs at 4 degC by flow cytometry. The class given is ADME, cell-based. Particulars: raw264.7, 2 h.
Series [8] deals with Salmonella typhimurium. As to the kind of experiment: Antibacterial activity against Salmonella typhimurium ATCC 14028 using 1 hr cathepsin B pre-treated compound at pH 5 incubated for 16 to 18 hrs at by broth microdilution method. Type of series: functional, Salmonella enterica subsp. enterica serovar Typhimurium. The conditions noted are these: Salmonella enterica. The method in brief: as §4

Series [9] can be described thus: Drug uptake in mouse RAW264.7 using FITC-labeled compound at 5 uM incubated for 0.5 hrs by flow cytometry. Particulars: raw264.7, 0.5 h. The class given is ADME, cell-based. A digest of the protocol:
as §3

The subject of series [10] is Salmonella typhimurium. As to the kind of experiment: Bactericidal activity against 2 hrs-gentamicin pre-exposed Salmonella typhimurium ATCC 14028 assessed as reduction colony forming units at 50 uM incubated for 10 hrs. Type of series: functional, Salmonella enterica subsp. enterica serovar Typhimurium. A digest of the protocol: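 Macrophage protection assay. RAW264.7 cells (5 × 10^4/well, 24 h) were infected with S. Typhimurium ATCC14028 at MOI 10 for 1 h in DMEM/10% FBS, exposed to 100 µg/mL gentamicin for 2 h at 37 °C, and PBS-washed. Peptides in DMEM/10% FBS were added for 10 h. Cells were lysed with 0.1% Triton X-100 and CFU plated; log10 CFU reduction versus untreated cells. Three replicates; two independent experiments; one-way ANOVA with Tukey.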

Series [11] is described as follows: Cytotoxicity in mouse RAW264.7 assessed as cell survival at 100 uM incubated for 8 hrs by MTT assay. Type of series: cell-based. Particulars: RAW264.7 cells, read-out: Survival. The method in brief: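 RAW264.7 cells seeded at 2.5 × 10^4 cells/well, cultured 24 h, then exposed for 8 h to 2-fold dilutions from 100 to 0.625 µM. MTT at 5 mg/mL added for 4 h, formazan dissolved in DMSO, absorbance read at 570 nm. Untreated cells served as control. Samples run in triplicate.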

The test system of series [12] is Salmonella typhimurium. As to the kind of experiment: Antibacterial activity against Salmonella typhimurium ATCC 14028 infected in ICR mouse model of peritonitis assessed as reduction colony forming units in intracellular fluids at 1 umol/kg, ip dosed at 2 hrs post infection and measured after 10 hrs post dose. Type of series: functional, Salmonella enterica subsp. enterica serovar Typhimurium. The method in brief: (§5)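 Six-week-old female ICR mice (six per group) received ip S. Typhimurium ATCC14028 (5 × 10^5 CFU, 0.5 mL). Peptide was given ip 2 h post-infection and mice were killed 10 h after treatment. Peritoneum was lavaged with 5 mL ice-cold PBS and total CFU counted. For intracellular CFU, pelleted cells were treated with 100 µg/mL gentamicin for 1 h at 37 °C, washed, lysed and plated. PBS served as negative control, ciprofloxacin as positive.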

The subject of series [13] is Salmonella typhimurium. As to the kind of experiment: Antibacterial activity against Salmonella typhimurium ATCC 14028 infected in ICR mouse model of peritonitis assessed as reduction colony forming units in total peritoneal fluids at 1 umol/kg, ip dosed at 2 hrs post infection and measured after 10 hrs post dose. Type of series: functional, Salmonella enterica subsp. enterica serovar Typhimurium. The method in brief:
as §5

Series [14] can be described thus: Drug internalization in mouse RAW264.7 using FITC-labeled compound at 2 uM pre-incubated for 1 hr with tubulin polymerization inhibitor nocodazole followed by compound addition and subsequent incubation for 2 hrs by flow cytometry. The conditions noted are these: raw264.7, 2 h. Type of series: ADME, cell-based. A digest of the protocol:
as §2

The nature of series [15]: Drug internalization in mouse RAW264.7 using FITC-labeled compound at 2 uM pre-incubated for 1 hr with clathrin-mediated endocytosis inhibitor chlorpromazine followed by compound addition and subsequent incubation for 2 hrs by flow cytometry. Type of series: ADME, cell-based. Particulars: raw264.7, 2 h. The method in brief: as §2
For series [16], the system named is Salmonella typhimurium. The series is described as follows: Bactericidal activity against 2 hrs-gentamicin pre-exposed Salmonella typhimurium ATCC 14028 assessed as reduction colony forming units at 10 uM measured within 9 hrs. The class given is functional, organism-based. The conditions noted are these: Salmonella enterica subsp. enterica serovar Typhimurium. The method in brief:
as §1

Series [17] relates to Salmonella typhimurium. As to the kind of experiment: Antibacterial activity against Salmonella typhimurium ATCC 14028 assessed as time duration for reduction in growth using cathepsin B pre-treated compound at 1 to 2 MIC incubated for 1 to 24 hrs by time kill assay. The class given is functional, Salmonella enterica subsp. enterica serovar Typhimurium. A digest of the protocol: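 Time-kill of cathepsin B-pretreated peptide (1 h, 37 °C, pH 5 buffer). Mid-log S. Typhimurium at 10^5 CFU/mL was exposed to 1× and 2× MIC at 37 °C with shaking at 250 rpm. Samples were taken every 2 h, serially diluted and plate-counted. N6 and ciprofloxacin served as controls.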

As for `CC(C)[C@H](NC(=O)CCCCCN1C(=O)CC(SC[C@H](N)C(=O)N[C@@H](Cc2ccc(O)cc2)C(=O)NCC(=O)N[C@@H](CCCNC(=N)N)C(=O)N[C@@H](CCCCN)C(=O)N[C@@H](CCCCN)C(=O)N[C@@H](CCCNC(=N)N)C(=O)N[C@@H](CCCNC(=N)N)C(=O)N[C@@H](CCC(N)=O)C(=O)N[C@@H](CCCNC(=N)N)C(=O)N[C@@H](CCCNC(=N)N)C(=O)N[C@@H](CCCNC(=N)N)C(=O)O)C1=O)C(=O)N[C@@H](CCCNC(N)=O)C(=O)Nc1ccc(COC(=O)NCC(=O)N[C@@H](Cc2ccccc2)C(=O)N[C@@H](C)C(=O)N[C@@H](Cc2c[nH]c3ccccc23)C(=O)N[C@@H](CC(N)=O)C(=O)N[C@H](C(=O)N[C@H]2CSSC[C@@H](C(=O)N[C@@H](Cc3cnc[nH]3)C(=O)N[C@@H](CCCNC(=N)N)C(=O)N[C@@H](CCCNC(=N)N)C(=O)N[C@@H](C)C(=O)N[C@@H](CC(N)=O)C(=O)O)NC(=O)[C@H](C(C)C)NC(=O)[C@H](CCCNC(=N)N)NC(=O)[C@H](C(C)C)NC(=O)CNC(=O)[C@H](CC(N)=O)NC(=O)[C@H](CCCNC(=N)N)NC(=O)[C@H](Cc3ccc(O)cc3)NC(=O)[C@H](C(C)C)NC2=O)C(C)C)cc1` (some centres undefined), in the series on Salmonella typhimurium [1], the outcome was inactive. In addition, the Drug uptake result in series [2] was “Active”; in [3], “Active”; in series [5], 95.8%; in series [7], “Not Active”; in series [9], 82.1%; in series [14], “Not Active”. Moreover, the Drug uptake result in [15] is listed as “Not Active”. The results for the MIC with Salmonella typhimurium [4], in the series with Salmonella typhimurium [6] and in the series on Salmonella typhimurium [8] were above 27.2 µM, 13.6 µM (≈ 64.4 µg/mL) and 1.7 µM (≈ 8.05 µg/mL), respectively. Moreover, the Activity with Salmonella typhimurium [10] is listed as 2.06 log10CFU; in the series on Salmonella typhimurium [12], 1.39 log10CFU; in the series with Salmonella typhimurium [13], 1.87 log10CFU. The viability at 8 h, 100 µM in series [11] came to 88.9%. The result in the series with Salmonella typhimurium [16] was Active. In the series with Salmonella typhimurium [17], the Time entry is “<=2 hr”.
Consider `CC(C)[C@@H]1NC(=O)CNC(=O)[C@H](CC(N)=O)NC(=O)[C@H](CCCNC(=N)N)NC(=O)[C@H](Cc2ccc(O)cc2)NC(=O)[C@H](C(C)C)NC(=O)[C@@H](NC(=O)[C@@H](NC(=O)[C@H](CC(N)=O)NC(=O)[C@H](Cc2c[nH]c3ccccc23)NC(=O)[C@H](C)NC(=O)[C@H](Cc2ccccc2)NC(=O)CN)C(C)C)CSSC[C@@H](C(=O)N[C@@H](Cc2cnc[nH]2)C(=O)N[C@@H](CCCNC(=N)N)C(=O)N[C@@H](CCCNC(=N)N)C(=O)N[C@@H](C)C(=O)N[C@@H](CC(N)=O)C(N)=O)NC(=O)[C@H](C(C)C)NC(=O)[C@H](CCCNC(=N)N)NC1=O` (H-GFAWNVCVYRNGVRVCHRRAN-NH2; disulfide 7-16), for which the result with Salmonella typhimurium [1] was inactive. In addition, the Drug uptake result in [2] is listed as “Not Active”; in series [3], “Active”; in [5], 75.2%; in series [7], “Not Active”; in series [9] it was 30.4%; in series [14], “Not Active”. Also, the Drug uptake entry in series [15] was “Active”. For the same molecule, the minimum inhibitory concentration (MIC) against Salmonella typhimurium [4] amounted to 0.81 µM (≈ 2 µg/mL); in the series on Salmonella typhimurium [6], 3.2 µM (≈ 7.92 µg/mL); in the series on Salmonella typhimurium [8] it was 1.62 µM (≈ 4.01 µg/mL). The Activity was determined as 3.13 log10CFU in the series on Salmonella typhimurium [10], 2.22 log10CFU in the series with Salmonella typhimurium [12] and 3.04 log10CFU in the series on Salmonella typhimurium [13]. Also, the viability at 8 h, 100 µM in series [11] turned out to be 93.5%. Moreover, in the series with Salmonella typhimurium [16], the outcome was Active. The Time entry in the series with Salmonella typhimurium [17] is “<=2 hr”.
